Data published in ChEMBL document CHEMBL1124792, “Synthesis and structure-activity relationships of 5-substituted 6,8-difluoroquinolones, including sparfloxacin, a new quinolone antibacterial agent with improved potency” (1990).
In brackets after ≈: the same amount, converted by molar mass.

Columns and labels:
Type in all cases: functional
[1] = test system: Staphylococcus aureus; experiment: In vitro antibacterial activity against Staphylococcus aureus 209P JC-1
How it was run: (§1)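 Two-fold agar dilution MIC on Mueller-Hinton agar (pH 7.4), following the Japan Society of Chemotherapy MIC Committee method. Inoculum was about 10⁶ CFU, and growth was read after 20 h at 37 °C. MIC is reported in µg/mL.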

[2] = test system: Moraxella bovis; experiment: In vitro antibacterial activity against glucose nonfermenter Moraxella bovis P-7101; how it was run: as §1
[3] = test system: Enterococcus faecalis; experiment: In vitro antibacterial activity against Streptococcus faecalis 2473; how it was run: as §1
[4] = test system: Escherichia coli; experiment: In vitro antibacterial activity against Escherichia coli NIHJ JC-2; how it was run: as §1
[5] = species: Mus musculus; experiment: Oral efficacy against Streptococcus pyogenes A65 on Systemic Infections in Mice
How it was run: (§2)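 Groups of at least 10 male Std-ddY mice (20 ± 2 g) were infected ip, with S. pyogenes A65 at 3×10^7 cells or P. aeruginosa 12 at 4×10^3 cells. Compounds were suspended in 0.2% sodium carboxymethylcellulose and given orally at 0 and 6 h postinfection. The result is reported as ED50 in mg/kg.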

[6] = test system: Streptococcus pyogenes; experiment: In vitro antibacterial activity against Streptococcus pyogenes A65; how it was run: as §1
[7] = test system: Escherichia coli; experiment: In vitro antibacterial activity against Escherichia coli P-5101; how it was run: as §1
[8] = species: Mus musculus; experiment: Oral efficacy against Pseudomonas aeruginosa 12 on Systemic Infections in Mice; how it was run: as §2
[9] = test system: Staphylococcus aureus; experiment: In vitro antibacterial activity against Staphylococcus aureus 50774; how it was run: as §1
[10] = test system: Enterobacter cloacae; experiment: In vitro antibacterial activity against Enterobacter cloacae 963
[11] = test system: Klebsiella pneumoniae; experiment: In vitro antibacterial activity against Klebsiella pneumoniae 13; how it was run: as §1
[12] = test system: Pseudomonas aeruginosa; experiment: In vitro antibacterial activity against Pseudomonas aeruginosa 12; how it was run: as §1
[13] = test system: Pseudomonas aeruginosa; experiment: In vitro antibacterial activity against Pseudomonas aeruginosa IFO 3445; how it was run: as §1
[14] = test system: Serratia marcescens; experiment: In vitro antibacterial activity against Serratia marcescene S-9; how it was run: as §1
[15] = test system: Staphylococcus epidermidis; experiment: In vitro antibacterial activity against Streptococcus epidermis 8; how it was run: as §1
[16] = test system: Serratia marcescens; experiment: In vitro antibacterial activity against Serratia marcescence S-9; how it was run: as §1

| Structure (SMILES) | MIC [1] [µg/mL] | MIC [2] [µg/mL] | MIC [3] [µg/mL] | MIC [4] [µg/mL] | ED50 [5] [mg/kg] | MIC [6] [µg/mL] | MIC [7] [µg/mL] | ED50 [8] [mg/kg] | MIC [9] [µg/mL] | MIC [10] [µg/mL] | MIC [11] [µg/mL] | MIC [12] [µg/mL] | MIC [13] [µg/mL] | MIC [14] [µg/mL] | MIC [15] [µg/mL] | MIC [16] [µg/mL] |
| --- | --- | --- | --- | --- | --- | --- | --- | --- | --- | --- | --- | --- | --- | --- | --- | --- |
| CC1CN(c2c(F)c(F)c3c(=O)c(C(=O)O)cn(C4CC4)c3c2F)CCN1 (stereo not given) | 0.2 (≈ 0.524 µM) | 1.56 (≈ 4.09 µM) | 3.13 (≈ 8.21 µM) | 0.0125 (≈ 0.0328 µM) | 17.3 | 1.56 (≈ 4.09 µM) | 0.0063 (≈ 0.0165 µM) | 2.46 | 0.2 (≈ 0.524 µM) | 0.025 (≈ 0.0656 µM) | 0.05 (≈ 0.131 µM) | 0.78 (≈ 2.05 µM) | 0.78 (≈ 2.05 µM) | 0.2 (≈ 0.524 µM) | 0.2 (≈ 0.524 µM) |  |
| C[C@@H]1CN(c2c(F)c(N)c3c(=O)c(C(=O)O)cn(C4CC4)c3c2F)C[C@H](C)N1 [SPARFLOXACIN] | 0.05 (≈ 0.127 µM) | 0.39 (≈ 0.994 µM) | 0.78 (≈ 1.99 µM) | 0.0125 (≈ 0.0319 µM) | 3.36 | 0.39 (≈ 0.994 µM) | 0.0125 (≈ 0.0319 µM) | 1.57 | 0.05 (≈ 0.127 µM) | 0.05 (≈ 0.127 µM) | 0.05 (≈ 0.127 µM) | 0.39 (≈ 0.994 µM) | 0.39 (≈ 0.994 µM) |  | 0.05 (≈ 0.127 µM) | 0.2 (≈ 0.51 µM) |
| Nc1c(F)c(N2CCNC(CF)C2)c(F)c2c1c(=O)c(C(=O)O)cn2C1CC1 (stereo not given) | 0.025 (≈ 0.0631 µM) | 0.39 (≈ 0.984 µM) | 0.39 (≈ 0.984 µM) | 0.0063 (≈ 0.0159 µM) | 17.4 | 0.2 (≈ 0.505 µM) | 0.0063 (≈ 0.0159 µM) | 7.02 | 0.0125 (≈ 0.0315 µM) | 0.025 (≈ 0.0631 µM) | 0.025 (≈ 0.0631 µM) | 0.2 (≈ 0.505 µM) | 0.39 (≈ 0.984 µM) |  | 0.0125 (≈ 0.0315 µM) | 0.1 (≈ 0.252 µM) |
| CC1CN(c2c(F)c(O)c3c(=O)c(C(=O)O)cn(C4CC4)c3c2F)CCN1 (stereo not given) | 0.2 (≈ 0.527 µM) | 1.56 (≈ 4.11 µM) | 1.56 (≈ 4.11 µM) | 0.025 (≈ 0.0659 µM) | 12.5 | 0.78 (≈ 2.06 µM) | 0.025 (≈ 0.0659 µM) | 5.97 | 0.2 (≈ 0.527 µM) | 0.05 (≈ 0.132 µM) | 0.1 (≈ 0.264 µM) | 0.78 (≈ 2.06 µM) | 0.78 (≈ 2.06 µM) |  | 0.1 (≈ 0.264 µM) | 0.1 (≈ 0.264 µM) |
| C[C@@H]1CN(c2c(F)c(N)c3c(=O)c(C(=O)O)cn(C4CC4)c3c2F)C[C@@H](C)N1 (relative stereo) | 0.025 (≈ 0.0637 µM) | 0.78 (≈ 1.99 µM) | 0.39 (≈ 0.994 µM) | 0.0125 (≈ 0.0319 µM) | 7.38 | 0.39 (≈ 0.994 µM) | 0.0125 (≈ 0.0319 µM) | 6.33 | 0.025 (≈ 0.0637 µM) | 0.1 (≈ 0.255 µM) | 0.1 (≈ 0.255 µM) | 0.78 (≈ 1.99 µM) | 0.78 (≈ 1.99 µM) |  | 0.0125 (≈ 0.0319 µM) | 0.39 (≈ 0.994 µM) |
| CC1CN(c2c(F)c(N)c3c(=O)c(C(=O)O)cn(C4CC4)c3c2F)CCN1 (stereo not given) | 0.025 (≈ 0.0661 µM) | 0.39 (≈ 1.03 µM) | 0.39 (≈ 1.03 µM) | 0.006 (≈ 0.0159 µM) | 6.54 | 0.39 (≈ 1.03 µM) | 0.0063 (≈ 0.0166 µM) | 1.11 | 0.025 (≈ 0.0661 µM) | 0.025 (≈ 0.0661 µM) | 0.0125 (≈ 0.033 µM) | 0.2 (≈ 0.529 µM) | 0.2 (≈ 0.529 µM) |  | 0.025 (≈ 0.0661 µM) | 0.05 (≈ 0.132 µM) |
